Assay outcomes as filed in PubChem BioAssay.
EBV gp42 inh = EBV gp42 inhibition; Q1HVG2; Fluorescence polarization binding assay, mP read-out; inhibition, % (tested at 21.74 µM); 0.42% of 220,000 active; AID 1085; in the data active means inhibition above about 50%
14-3-3 Bad PPI = disrupts binding of bovine 14-3-3 zeta to phospho-Bad peptide | 0.71% of 220,000 active | AID 781 | TR-FRET 14-3-3zeta/Dy647-pBad peptide displacement, 1 h | inhibition, % at 21.7 µM | P63103;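 active means inhibition above about 70%, limit read from the data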
WT yeast gro inh = growth inhibition of WT yeast, mitochondrial fusion screen | mitochondrial fusion phenotypic screen, WT strain | inhibition, % at 10 µM | 2.1% of 190,000 active | AID 1362; in the data active means inhibition above about 58%; tested in S. cerevisiae
NCF1 inh = inhibitors of human p47phox binding | P14598 | p47phox/p22phox peptide binding, fluorescence polarization, 2 h | inhibition, % at 24.7 µM | 0.53% of 220,000 active | AID 1274
eIF4E 4G PPI = blocks eIF4E binding to eIF4G; P63073+Q04637; TR-FRET eIF4E-eIF4GI(517-606) binding, 2 h; inhibition, % at 21.7 µM; 0.37% of 220,000 active; AID 782
Target sequence (P63073 whole entry, looked up): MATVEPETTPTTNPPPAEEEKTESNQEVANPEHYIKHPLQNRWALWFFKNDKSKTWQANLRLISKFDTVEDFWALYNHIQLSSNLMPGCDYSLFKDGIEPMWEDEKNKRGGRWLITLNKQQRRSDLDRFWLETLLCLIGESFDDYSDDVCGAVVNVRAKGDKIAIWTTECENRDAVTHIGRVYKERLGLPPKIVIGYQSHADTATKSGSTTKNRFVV
Target sequence (Q04637 whole entry, looked up): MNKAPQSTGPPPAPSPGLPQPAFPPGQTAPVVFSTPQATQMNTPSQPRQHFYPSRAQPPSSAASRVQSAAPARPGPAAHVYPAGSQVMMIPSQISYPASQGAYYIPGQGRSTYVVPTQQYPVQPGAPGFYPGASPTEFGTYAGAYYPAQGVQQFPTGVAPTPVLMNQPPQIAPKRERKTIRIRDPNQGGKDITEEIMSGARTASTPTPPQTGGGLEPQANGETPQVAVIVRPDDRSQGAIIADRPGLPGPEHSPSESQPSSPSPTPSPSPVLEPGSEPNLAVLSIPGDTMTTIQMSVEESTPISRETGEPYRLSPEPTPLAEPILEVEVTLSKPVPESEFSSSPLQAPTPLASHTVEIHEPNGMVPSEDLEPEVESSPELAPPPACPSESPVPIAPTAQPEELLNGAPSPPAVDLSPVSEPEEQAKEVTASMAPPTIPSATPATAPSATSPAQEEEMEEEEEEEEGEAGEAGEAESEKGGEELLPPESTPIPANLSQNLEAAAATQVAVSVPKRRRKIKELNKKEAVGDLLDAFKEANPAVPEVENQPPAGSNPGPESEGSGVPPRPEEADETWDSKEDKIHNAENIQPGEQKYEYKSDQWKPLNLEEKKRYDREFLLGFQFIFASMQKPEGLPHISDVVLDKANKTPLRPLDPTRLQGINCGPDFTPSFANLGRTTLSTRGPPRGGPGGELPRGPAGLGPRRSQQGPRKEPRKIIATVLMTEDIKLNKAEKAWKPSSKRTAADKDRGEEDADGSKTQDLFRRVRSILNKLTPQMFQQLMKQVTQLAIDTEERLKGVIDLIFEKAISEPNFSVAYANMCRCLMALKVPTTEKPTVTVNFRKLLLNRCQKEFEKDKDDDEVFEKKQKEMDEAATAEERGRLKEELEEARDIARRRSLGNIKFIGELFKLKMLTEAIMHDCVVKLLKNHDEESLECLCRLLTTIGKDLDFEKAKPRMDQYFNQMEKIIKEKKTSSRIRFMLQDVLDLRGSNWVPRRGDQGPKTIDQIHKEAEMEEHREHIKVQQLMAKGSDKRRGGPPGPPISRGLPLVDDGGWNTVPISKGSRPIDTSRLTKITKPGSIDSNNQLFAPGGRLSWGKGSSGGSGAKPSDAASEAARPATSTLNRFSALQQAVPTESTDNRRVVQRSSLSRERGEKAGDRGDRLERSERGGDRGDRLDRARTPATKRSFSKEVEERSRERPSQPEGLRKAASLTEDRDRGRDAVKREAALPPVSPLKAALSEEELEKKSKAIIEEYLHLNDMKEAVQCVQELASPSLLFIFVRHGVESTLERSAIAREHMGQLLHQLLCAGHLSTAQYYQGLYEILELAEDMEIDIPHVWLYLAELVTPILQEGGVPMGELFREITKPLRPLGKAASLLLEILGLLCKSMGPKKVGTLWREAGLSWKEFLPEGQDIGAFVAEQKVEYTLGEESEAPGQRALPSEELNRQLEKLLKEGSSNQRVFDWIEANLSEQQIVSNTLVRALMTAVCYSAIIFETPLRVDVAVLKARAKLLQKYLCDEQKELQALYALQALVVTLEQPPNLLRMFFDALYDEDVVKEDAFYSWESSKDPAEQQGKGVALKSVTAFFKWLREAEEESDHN
RBBP9 inhibitor = blocks human serine hydrolase RBBP9; O75884; recombinant RBBP9, FP-Rh probe fluorescence polarization; inhibition, % at 7.94 µM; 0.2% of 220,000 active; AID 1515;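 active means inhibition above the campaign mean of all tested compounds plus 3 SD, cut at about 14% in these data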
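Test system: recombinant human RBBP9. Quantity: 2.5 µM RBBP9 dispensing solution, before mixing. Detection: FP readout at 525/598 nm. Reagent: Serine-hydrolase probe FP-Rh, 375 nM pre-mixing. Measure: % inhibition. Control set: DMSO-treated enzyme wells and wells lacking RBBP9. Buffer or medium: Tris-NaCl-Pluronic buffer, pH 8.0. Times: preincubation 30 min plus labeling 45 min at 25 °C.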
Large screens that a line does not name were inactive; [ ] = remark or other dose. Hits are enriched below; roughly 3.7% of the tested compounds scored in any of these assays.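 How the source made its calls, unless noted: active means inhibition above about 30% (limit read from the data); inactive means the rest.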

COc1ccc(/C=C(/NC(=O)c2ccco2)C(=O)N2CCc3ccccc32)cc1OC	none (no result: WT yeast gro inh)
Oc1cccc(C(O)CNCc2ccc(-c3ccccc3)cc2)c1 (stereo not drawn)	14-3-3 Bad PPI 77
S=C(NCCc1ccccc1)N/N=C/c1c(Cl)cccc1Cl	none
CCO[C@H]1OC(C(=O)N2CCN(Cc3ccc4c(c3)OCO4)CC2)=C[C@@H](C2CC2)[C@@H]1CCCO	none
O=C(CC1CCS(=O)(=O)C1)Nc1ccc[nH]c1=O (stereo not drawn)	RBBP9 inhibitor 16
Cc1nc2c(-c3ccccc3)c(C)nn2c(N)c1-c1ccccc1	WT yeast gro inh 74
O=C(c1ccccc1F)N1CCN(CC2CC3C=CC2C3)CC1 (stereo not drawn)	14-3-3 Bad PPI 81
CC(C)Oc1ccc(/C=N/NC(=O)c2ccc(N(Cc3ccccc3)S(C)(=O)=O)cc2)cc1	none
Cc1ccccc1NC(=S)NC(C)CCc1ccccc1 (stereo not drawn)	WT yeast gro inh 67.8
O=C(c1cccs1)N1CCN(Cc2ccncc2)CC1	14-3-3 Bad PPI 73
COc1cccc(/C=N/n2c(-c3n[nH]c4c3CCC4)n[nH]c2=S)c1OC	none (no result: WT yeast gro inh)
CCOc1ccc2c(c1)C(C)=CC(C)(C)N2S(=O)(=O)c1ccc(C)cc1	WT yeast gro inh 72
CCCCOC(=O)Nc1nnc(SCCOc2ccc(C)cc2)s1	eIF4E 4G PPI 44[fluorescence artefact?]
Cc1cc(C)cc(OCC(=O)N(Cc2ccc(N(C)C)cc2)C2CCS(=O)(=O)C2)c1 (stereo not drawn)	none (no result: WT yeast gro inh)
CC(=O)NC1C(=O)N=C(SCC(=O)Nc2cccc(Cl)c2)NC1=O (stereo not drawn)	none
O=C(Nc1ccc(Nc2ccncc2)cc1)c1ccc(Nc2ccnc3ccc([N+](=O)[O-])cc23)cc1[N+](=O)[O-]	14-3-3 Bad PPI 77, NCF1 inh 71 (no result: WT yeast gro inh)
Cc1ccc(C(=O)NCC(=O)OC(C)C(=O)Nc2ccc(N(C)C)cc2)s1 (stereo not drawn)	none
COc1cccc(-c2nc(C(N)=O)c3[nH]c(=O)n(-c4cccc(Cl)c4)c3n2)c1OC	none
COCC(C)n1c(SCc2ccc(OC)c(F)c2)nc2ccccc2c1=O (stereo not drawn)	WT yeast gro inh 74
Cc1cccc(C)c1NC(=O)CN1C(=O)S/C(=C\c2cccn2-c2cccc(C(=O)O)c2)C1=O	none
O=C(CSc1nc2ccccc2s1)N/N=C/c1cc([N+](=O)[O-])ccc1O	none (no result: WT yeast gro inh)
CC1(C)SC[C@H](C(=O)Nc2cccc(Cl)c2)N1C=O	none (no result: WT yeast gro inh)
COc1ccc(CS(=O)(=O)/C(Cl)=C(/Cl)C(=O)Nc2ccc(OC)nc2)cc1	WT yeast gro inh 63
Nc1ccc(C23CC4CC(CC(CO)(C4)C2)C3)cc1	none
CCOc1ccc(C(C(=O)NC2CCCC2)N(CCCO)C(=O)c2ccc(-c3ccccc3)[nH]2)cc1 (stereo not drawn)	none
CC(=O)N(Cc1cc2c(C)cc(C)cc2[nH]c1=O)C1CCCCC1	WT yeast gro inh 98
CC(C)n1c(C(F)(F)F)nc2cc(C(=O)N3CCCCC3)ccc21	none (no result: WT yeast gro inh)
COc1ccc(NC(=O)/C(C#N)=C/c2ncc([N+](=O)[O-])n2C)c(OC)c1	none (no result: WT yeast gro inh)
O=C(O)COc1ccc(S(=O)(=O)c2ccc(OCC(=O)O)cc2)cc1	NCF1 inh 34.9
COc1cc(CCC(=O)Nc2ccc(C)c(S(=O)(=O)N(C)C)c2)cc(OC)c1OC	none
Cc1ncsc1C(=O)Nc1nc2c(s1)CC(C)CC2 (stereo not drawn)	WT yeast gro inh 64.8
COCCNC(=O)C1CC(c2ccc(F)cc2)=NO1 (stereo not drawn)	none
Cc1ccc(-n2cnc(N)c2C(=O)c2cccc([N+](=O)[O-])c2)cc1	none (no result: WT yeast gro inh)
CC(C)C(=O)NC(=S)Nc1ccc(S(=O)(=O)N(C)Cc2ccccc2)cc1	WT yeast gro inh 59
O=C(NCc1ccco1)C1CCCCN1S(=O)(=O)c1ccc(F)cc1 (stereo not drawn)	none
CC1CCN(c2nc(Cl)nc(Nc3ccc([N+](=O)[O-])cc3)n2)CC1	WT yeast gro inh 78
CC1=C/C(=N\NC(=O)c2ccccc2)CC1	none
CC(=O)NC1C(c2nc3ccccc3s2)=C(c2ccccc2)C(=O)N1c1ccc(C)cc1 (stereo not drawn)	WT yeast gro inh 68
CC(=O)/C(=C/Nc1ccc(Oc2ccccc2)cc1)c1ccccc1	WT yeast gro inh 61
Cc1nc2cc(NC(=O)Nc3ccccc3Cl)ccc2n1C	none
NC(=O)c1ccsc1NC(=O)c1coc2ccccc2c1=O	none
CCNc1nc(CSc2ccccc2)nc2sc(C)c(C)c12	WT yeast gro inh 67
COC(=O)c1c(NC(=O)CN2CCC3(O)CCCCC3C2c2ccc(F)cc2)sc(C)c1C (stereo not drawn)	WT yeast gro inh 59
CC(C)CNc1cc(N2CCCC2)ccc1[N+](=O)[O-]	NCF1 inh 59
Cc1cc(C)c2nc(N3CCC(C(=O)N4CCN(C(=O)c5ccco5)CC4)CC3)sc2c1	none
COc1ccc(-c2nc3c(n2O)CCCC3=O)cc1OC	WT yeast gro inh 60
CCCCCCCc1ccc(-c2ccc(O)cc2)nc1	WT yeast gro inh 74
O=C(Nc1ccc(Br)cn1)c1cccc(-c2cc3ccccc3oc2=O)c1	NCF1 inh 37
O=C(N/N=C/c1ccc(O)cc1)c1nc(-c2ccccc2)n(-c2ccccc2)n1	none
CC(=O)/C(=C\Nc1ccc(OCc2ccccc2)cc1)c1ccccc1	none
CCCn1c(SC(C)C(=O)O)nc2ccccc21 (stereo not drawn)	14-3-3 Bad PPI 83
Cc1[nH]n(-c2ccccc2)c(=S)c1C=Nc1ccc([N+](=O)[O-])cc1	NCF1 inh 87
CCc1cccc(CC)c1NC(=O)/C(C#N)=C/c1ccccc1C(F)(F)F	WT yeast gro inh 68
CCOc1cc(/C=N/NC(=O)C(=O)N2CCCC2)ccc1O	none
Cc1cc(/C=N/NC(N)=S)c(O)c(/C=N/NC(N)=S)c1	EBV gp42 inh 147.1 (no result: WT yeast gro inh)
O=C(NC1CCCCC1)c1ccc(S(=O)(=O)c2ccccc2)cc1	none
O=C(CCC(=O)Nc1ccc(Cl)cc1Cl)N/N=C/c1ccc([N+](=O)[O-])o1	none
CC(=O)NCc1ccc(-c2nc3ccccc3s2)cc1	none
COCCNS(=O)(=O)c1ccc(C)c(C)c1C	none
CCN(CC)CC(=O)Nc1cc(N(C)C)nc2ccccc12	none (no result: WT yeast gro inh)
N#C/C(=C\c1ccccc1C(F)(F)F)C(=O)Nc1ccccc1	none
C=CCn1c(SCc2csc(C)n2)nc2sc3c(c2c1=O)CCCCC3	none
CC(C)(C)CC(=O)NCCCCCCNC(=O)CC(C)(C)C	none
CC1CCN(C(c2cccs2)c2nnnn2Cc2ccccc2)CC1 (stereo not drawn)	14-3-3 Bad PPI 79
COc1ccc(CNc2ccccc2SC)cc1OC	14-3-3 Bad PPI 74
CC(C)c1ccc(NC(=S)NCCc2c[nH]c3ccccc23)cc1	WT yeast gro inh 67.3
Cc1cc(C)c(C)c(OCCCOc2cccc3cccnc23)c1	WT yeast gro inh 89.4
O=C(c1ccccc1)N1N=C(c2ccccc2)CC1c1ccccc1O (stereo not drawn)	WT yeast gro inh 67
COc1ccc(OC)c(/C=c2\sc3nc(-c4cccs4)nn3c2=O)c1	EBV gp42 inh 134.7
O=C(CN1CCOCC1)n1c2ccccc2c2ccccc21	14-3-3 Bad PPI 75
COc1ccc(-c2nnc3sc(COc4ccccc4)nn23)cc1	none
